Measured values reported in ChEMBL document CHEMBL4513216, “Probing the Open Global Health Chemical Diversity Library for Multistage-Active Starting Points for Next-Generation Antimalarials” (ACS Infect Dis, 2020).

Test: Toxicity liver stage against HepG2, at 10uM
Assay type: cell-based
Design: test concentration 10 uM, cell line HepG2-A16-CD81EGFP
Settings: human, HepG2-A16-CD81EGFP cells; read-out: INHIBITION
Procedure, shortened: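 Uninfected HepG2-A16-CD81EGFP cells, 3 × 10^3 per well, 1536-well, plated on prespotted compound at 10 μM final, parasite-free screening media added to match infected plates; puromycin 10 μM positive, DMSO 0.5% negative; run in parallel with 48 h PbLuc assay at 37 °C, 5% CO2; viability by CellTiter-Glo luminescence, normalized to controls.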

| SMILES | cytotoxicity at 10 µM [%] |
| --- | --- |
| O=C(c1ccnnc1)N1CCc2onc(Cn3cccn3)c2C1 | 0.529 |
| O=C(CCn1cccn1)N1CCN(CC(F)F)CC1 | -5.11 |
| Cc1nn(C(C)C)c(C)c1NC(=O)c1ccccc1 | -11.7 |
| CC(C)=CCN1CCc2onc(-c3ccc(F)c(F)c3)c2C1 | 5.67 |
| Nc1cnc(-c2cccc3ccnn23)cn1 | -1.7 |
| Cn1c(=O)[nH]c(=O)c2cc(C(=O)N3CCCC3C3CCCC3)cnc21 (stereo not given) | 14 |
| Cc1ccc([C@@H]2CN(C(=O)c3cc(C)n[nH]3)C[C@H]2NC(=O)C2CC2)cc1 | -7.77 |
| Cn1ccc(CN2CCC3(CC2)CC(Nc2cnccn2)CO3)n1 (stereo not given) | -2.66 |
| CC(=O)NCC1CCN(Cc2nc(C3CC3)no2)CC1 | -4.12 |
| c1cnc(N2CCC3(CCN(CC4CCCC4)CC3)C2)nc1 | 0.845 |
| COc1ccccc1CC(C)(C)C(=O)NCC(=O)Nc1cccnc1 | 9.21 |
| CC(C)CN1CCN(Cc2nc3ccccc3[nH]2)[C@H]2CS(=O)(=O)C[C@H]21 | 14.4 |
| CC(=O)N1C[C@H]2CNC[C@@]2(C(=O)NCCNc2ccncc2C)C1 | -6.4 |
| Cc1cc(C(C)C(=O)N2CCCN(Cc3cscn3)CC2)c(C)o1 (stereo not given) | -1.58 |
| CCOc1ccnc(NCCc2nc(C)cc(=O)[nH]2)n1 | -6.73 |
| N#CC1(C(=O)NCc2ccc(F)cc2)CCCC1 | 7.57 |
| CCN(CC1CCOC1)C(=O)c1ccccc1N1CCOCC1 (stereo not given) | -13.6 |
| CSc1nc2ccsc2c(=O)n1CC(=O)N(C)C1CCCCC1 | 0.773 |
| CCc1ncnc(N2CCOCC2CCO)c1F (stereo not given) | -2.56 |
| CN(Cc1cnccn1)C(=O)c1ccc(CSc2nnc[nH]2)o1 | 1.22 |
| Cn1cc(CCNC(=O)N2CCCc3c(F)cccc32)cn1 | 14.3 |
| CSCC(=O)NC1(c2cccc(Cl)c2)CC1 | -1.54 |

| SMILES | cytotoxicity at 10 µM [%] |
| --- | --- |
| c1nc(N2CCOCC2)sc1-c1cncn1CCCN1CCCCC1 | 0.682 |
| Cc1cccc(CN2CC3(CCNCC3)OCC2=O)n1 | -21.7 |
| CCc1ccc(C(=O)N2CCC3(CCC(=O)N(CCN(C)C)C3)CC2)[nH]1 | 5.96 |
| CN(C)Cc1cncc2c1CCN(C1CCOCC1)C2 | 11.1 |
| Cc1cccc(-n2nc(CC(C)C)nc2CCC(=O)N(C)C)c1 | -9.61 |
| COc1c(NS(=O)(=O)c2ccc(F)c(C)c2)c(C)nn1C | -6.33 |
| Nc1nc2c(c(NC(=O)Nc3ccccc3)n1)CCCC2 | -9.74 |
| CCS(=O)(=O)c1ccc(N2CCC(NC(=O)C3CCCCC3)CC2)cc1 | 12 |
| COCCC(=O)NC1CCN(CC2(c3cccc(F)c3)CCCC2)CC1 | -24.7 |
| CCCn1nc2c(cc1=O)CN(Cc1ccccn1)CC2 | 1.53 |
| O=C(c1cnc(C2CC2)s1)N1CCCC1Cn1cccn1 (stereo not given) | -5.09 |
| Cn1cc(-c2cnc(N3CCOCC3)nc2)cc1C(=O)NCCC#N | -83.9 |
| CC(NC(=O)Nc1cc(F)cc(F)c1)c1nc[nH]n1 (stereo not given) | -4.02 |
| Cc1nnc([C@H]2CCN(CCCc3ccccc3)C2)o1 | 2.87 |
| Cc1cc(C(=O)N2CCCC3(CN(C)C(=O)O3)C2)c2ccc(F)cc2n1 (stereo not given) | 3.05 |
| Cc1ccc(CCNC(=O)CC2COCCN2S(=O)(=O)N(C)C)o1 (stereo not given) | 3.39 |
| CCc1cnc(N2C[C@@H]3C[C@H](C(=O)NC)[C@H](C2)O3)nc1 | 9.76 |
| Cc1ccc(CNC(CN2CCN(C)CC2)c2ccccc2)cc1C (stereo not given) | -7.49 |
| CC1(C(=O)NC2CCCC2)CCCN(c2ncccn2)C1 (stereo not given) | -27.3 |
| CCn1c(CC2CCN(C(=O)c3ccnn3C)CC2)n[nH]c1=O | -51.1 |
| Cc1cc(C)c(CNC(=O)NCc2ccc(F)cc2)c(=O)[nH]1 | -6.34 |
| Cn1ncc2c1CN(Cc1cccnc1)CC2COCC1CC1 (stereo not given) | -10.7 |

| SMILES | cytotoxicity at 10 µM [%] |
| --- | --- |
| Cc1nc(CN2CCC(C(=O)O)(n3ccc(-c4ccco4)n3)CC2)co1 | -12.1 |
| Cc1ccc2nc(C)c(C)c(C(=O)NCCCn3cnnc3)c2c1 | -2.89 |
| CNC(=O)Cc1noc(-c2cc3c(s2)CCC(C)C3)n1 (stereo not given) | 4.75 |
| O=C1O[C@@H]2CN(Cc3cccnc3)C[C@@H]2N1CCCN1CCOCC1 | -2.27 |
| Cc1ccc(C(=O)N2CCCN(Cc3cscn3)CC2)o1 | -10.6 |
| COCC(Nc1nc(N(C)C)nc2c1CCNCC2)c1ccccn1 (stereo not given) | 1.58 |
| CC(=O)N1CCC2(CC1)CN(C(=O)c1ccc3c(c1)OCCO3)C2 | 9.15 |
| Cc1cc(=O)n(CC(=O)Nc2cccc(Cl)c2)nc1C | -6.84 |
| Cc1cc(C2CCCN(CCC(=O)N3CCc4ccccc43)C2)n[nH]1 (stereo not given) | -7.9 |
| Cc1n[nH]c(C2CN(C(=O)CCCn3cccn3)CCO2)n1 (stereo not given) | -0.138 |
| COc1ccc(-c2ccc(C(=O)N3CCC[C@@H]3CO)o2)cc1 | 7.44 |
| Cc1nn(CCO)cc1CN1CCCC1c1nc2c(C)cccc2[nH]1 (stereo not given) | 3.83 |
| Cc1nc(CN(C)Cc2cnc(N3CCOCC3)s2)no1 | 1.87 |
| c1n[nH]cc1CCCN1CCC(OC2CCCCC2)CC1 | 2.97 |
| O=C(c1cccnc1SCc1ccccc1)N1CC[C@@H](O)C1 | -2.04 |
| O=C(Cn1cnc2cc3c(cc21)OCCCO3)NCCc1ccccc1 | 7.57 |
| Cn1cc(C2CCCN2CCCc2nc(-c3cccs3)no2)cn1 (stereo not given) | -6.88 |
| CN(C)Cc1nc(C(C)(C)NC(=O)C2CC(=O)N(CC3CC3)C2)no1 (stereo not given) | -5.9 |
| O=C(Cc1ccc(F)cc1Cl)N1CC[C@H](CO)[C@@H](O)C1 | 8.08 |
| CC(NC(=O)CCNC(=O)c1ccoc1)c1ccccc1 (stereo not given) | 5.66 |
| CCOC[C@@H]1CC[C@H]2[C@H](CCN2S(=O)(=O)c2ccc(F)cc2)O1 | 1.39 |
| COc1ccc(NC(=O)NC(C)Cc2ccco2)cn1 (stereo not given) | -3.54 |

| SMILES | cytotoxicity at 10 µM [%] |
| --- | --- |
| Cc1c[nH]c(C2COCCN2S(=O)(=O)c2cn[nH]c2)n1 (stereo not given) | -22.8 |
| Cc1[nH]ncc1CCCNC(=O)N1CCOC(C)C1 (stereo not given) | 3.14 |
| Cc1cc(C)n(C2CCCN(C(=O)c3ccnc(N(C)C)c3)C2)n1 (stereo not given) | 1.9 |
| O=C(C1CCOCC1)N1C[C@H]2CCC[C@@]2(COCc2ccccn2)C1 | -112 |
| CN(CC1CCCCO1)c1nc2c(cc1C(N)=O)CCC2 (stereo not given) | -5.64 |
| CC(C)N1CCC(Cc2cncc(-c3cccc(C(=O)O)c3)n2)C1 (stereo not given) | 9.11 |
| Cc1ccc2c(c1)OC(C)(C)CC2NC(=O)C1CCN(C)CC1 (stereo not given) | -1.71 |
| COc1ccccc1-c1cc(C(F)(F)F)c2c(C)nn(CC(=O)O)c2n1 | 5.25 |
| COCC(=O)N1C[C@H]2CCC[C@@]2(COC)C1 | 5.93 |
| CCOc1cccc2c1OCC(C(=O)NS(=O)(=O)c1c(C)noc1C)=C2 | -12.1 |
| Cc1cccc(OC(C)C(=O)NCC2(N(C)C)CCCC2)c1 (stereo not given) | -13.4 |
| CS(=O)(=O)N1CCO[C@@H]2CN(Cc3ccc(F)cc3)CC[C@@H]2C1 | 6.86 |
| CCN(CC)C(=O)CN1CCCC1c1nc(C)c2c(n1)N(C)C(=O)CC2 (stereo not given) | 3.1 |
| CCn1c(C)cc(C(=O)N2CCC(Nc3cccnn3)CC2)c1C | 4.71 |
| COc1cccc(N2CCC(CNCc3cccc(C#N)c3)C2)c1 (stereo not given) | -15.3 |
| COCCCOc1ccc(C(=O)N(C)CCC(C)C)cn1 | 6.19 |
| N#CC1(NC(=O)COc2cc(Cl)cc(Cl)c2)CCSC1 (stereo not given) | 7.95 |
| CC(O)CN1CCN(C(=O)c2ccc(Cn3cccn3)cc2)CC1 (stereo not given) | -1.45 |
| Cc1nc(C)n(CC2CCCN(Cc3ccccc3C#N)C2)n1 (stereo not given) | -16.4 |
| CCOC(=O)N1[C@@H](c2ccco2)[C@@H](C(=O)O)C[C@]12CCCCNC2=O | -2.98 |
| COCCN1C[C@H]2[C@@H](C1)N(C(=O)c1cccs1)CC[C@H]2OC | -2.03 |
| Cc1cc(CCC(N)=O)cc(C2CCCN2Cc2cnc(C)nc2)n1 (stereo not given) | -26.1 |

| SMILES | cytotoxicity at 10 µM [%] |
| --- | --- |
| CC(C)SCC(=O)NCc1cc2n(n1)CCCN(C1CCCCC1)C2 | 2.37 |
| Cc1ccc(C(=O)N2CCCCC2CNC(N)=O)cc1F (stereo not given) | -6.56 |
| CCN(CC)S(=O)(=O)N1CCCC(c2ncc3c(n2)CCN(C)C3)C1 (stereo not given) | 3.77 |
| CCN(Cc1cnn(C)c1)C(=O)c1ccccc1O | 1.89 |
| O=C(C1CCCO1)N1CCC2(CC1)CNCCO2 (stereo not given) | -7.06 |
| CCc1csc(C2CCCN(C(=O)c3ccncc3)C2)n1 (stereo not given) | 5.9 |
| CC1Cc2ccccc2N1Cc1occc1C(=O)O (stereo not given) | 0.995 |
| O=C(N[C@@H]1C[C@@H]2CC[C@H]1C2)C1(Oc2ccc(Cl)cc2)CCNCC1 | -5.26 |
| CCOc1ccnc(N2CCN(C(=O)c3cn[nH]c3C)CC2)n1 | 3.54 |
| Cc1ccc(C(=O)O)cc1S(=O)(=O)N(CC(C)O)c1ccccc1 (stereo not given) | 9.83 |
| CCc1n[nH]c(C2CN(C(=O)c3nc(C)n4ccccc34)CCO2)n1 (stereo not given) | -11.2 |
| Cn1cnnc1C1CCCN(C(=O)NCc2ccccn2)C1 (stereo not given) | 2.83 |
| CSC(C)C(=O)Nc1ccnn1-c1ccccc1C (stereo not given) | -12.5 |
| CCOC(=O)CNC(=O)N1CCC(OC)c2ccccc2N(C)C(=O)C1 (stereo not given) | 3.36 |
| CCCc1nc(CN2CCCC(Cn3cncn3)C2)no1 (stereo not given) | -4.02 |
| CCn1cc2c(n1)C(COC)CN(C(=O)COc1ccccc1C)C2 (stereo not given) | 0.719 |
| COc1ccc(OC)c(S(=O)(=O)NC(=O)C(C)OC)c1 (stereo not given) | -1.2 |
| CCCN(CC(F)(F)F)S(=O)(=O)c1cc(C(N)=O)n(C)c1 | -4.15 |
| CCn1cc(NC(=O)C2CCN(Cc3noc(C4CC4)n3)CC2)cn1 | -1.41 |
| c1ccc2c(c1)CC(CNCc1ccncc1)(N1CCCCC1)C2 | -7.72 |
| Cc1ccc(C(=O)N2Cc3c(CN4CCCCC4)nn(C)c3C2)cc1C | -2.81 |
| Cc1cccc(S(=O)(=O)N2C[C@@H]3C[C@@H](c4nnc(C)[nH]4)O[C@@H]3C2)c1 | 9.59 |
